A selection: hits, their analogues and other compounds. The true share with any hit is near 2.5%.
HTRA1 inh: blocks human HTRA1 serine peptidase; Q92743; recombinant HTRA1, FP-rhodamine activity-based probe, fluorescence polarization; inhibition, % at 5.96 µM; 340,000 tested, 0.5% active; in the data active means inhibition above about 36%;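 further: 0% = enzyme with DMSO and 100% = wells lacking enzyme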
PRMT1 FP inh: PRMT1 (human) inhibition, primary screen. Q99873. inhibition, % at 2.79 µM. 370,000 tested, 1.3% active. recombinant PRMT1, activity-based probe fluorescence polarization;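 active means inhibition above about 21% made by adding two undisclosed values, limit read from the data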
mABHD4 FP: inhibits mouse alpha/beta hydrolase domain 4; purified mABHD4, FP-Rh probe fluorescence polarization; inhibition, % at 8.92 µM; 370,000 tested, 0.54% active;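 active means inhibition exceeding the mean over every tested compound plus 3 SD, cut at about 30% in these data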;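 further: 0% = plate median of compound wells and 100% = S159A mutant with DMSO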
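Material: mouse ABHD4 enzyme, wild type; Benchmarks: S159A mutant high control, sample median low control; Buffer or medium: HEPES pH 7.0, NaCl, Pluronic buffer; Signal: fluorescence polarization; Read-out: percent inhibition of probe binding, normalized to plate controls; Timing: pre-incubation 45 min, probe exposure 60 min, at 25 °C; Dosing: 8.92 µM, single dose.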
TCR-CD3 inh: human TCR-CD3 binding inhibition; inhibition, % at 9.4 µM; 360,000 tested, 0.37% active; TAMRA-labeled TCR probe fluorescence, biochemical; in the data active means inhibition above about 19%;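 further: recombinant mutant TCR 2C K166C tagged with TAMRA read by polarization; 0% = receptor in buffer alone and 100% = receptor with positive control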
SIAE inh: inhibitors of human sialic acid acetylesterase SIAE. SIAE FP-Rh probe binding, fluorescence polarization. 370,000 tested, 0.69% active. Q9HAT2. AID 1053197. inhibition, % at 9.66 µM;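 active means inhibition above a cutoff: mean of compounds within the control limits plus 3 SD of those, cut at about 17% in these data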;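 further: 0% = plate median of compound wells and 100% = probe without SIAE protein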
Target sequence (Q9HAT2 whole entry, looked up): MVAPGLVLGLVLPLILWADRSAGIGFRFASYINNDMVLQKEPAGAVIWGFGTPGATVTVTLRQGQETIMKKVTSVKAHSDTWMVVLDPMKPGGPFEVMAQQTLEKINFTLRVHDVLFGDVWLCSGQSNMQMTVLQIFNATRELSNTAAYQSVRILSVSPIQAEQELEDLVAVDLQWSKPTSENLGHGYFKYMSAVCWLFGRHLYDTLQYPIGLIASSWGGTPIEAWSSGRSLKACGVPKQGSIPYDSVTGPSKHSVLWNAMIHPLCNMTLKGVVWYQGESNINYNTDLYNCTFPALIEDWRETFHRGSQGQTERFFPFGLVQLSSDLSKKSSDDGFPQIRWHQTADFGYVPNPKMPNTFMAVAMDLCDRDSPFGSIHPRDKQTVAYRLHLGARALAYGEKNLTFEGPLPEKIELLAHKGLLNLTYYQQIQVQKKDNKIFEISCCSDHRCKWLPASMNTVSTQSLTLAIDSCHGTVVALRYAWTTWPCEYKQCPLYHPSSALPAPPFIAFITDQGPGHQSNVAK
HTRA1 inh conf: confirmation of human HTRA1 inhibitors | shares compounds with HTRA1 inh | recombinant HTRA1, FP-rhodamine activity-based probe, fluorescence polarization | inhibition, % at 5.96 µM | 1,600 tested, 66% active;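 active means mean inhibition over three repeats above a set limit taken from the earlier primary screen, cut at about 37% in these data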;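 further: 0% = HTRA1 with DMSO and 100% = wells lacking HTRA1; inhibitors block probe binding so polarization drops and inhibition rises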
Starred values were filed as active, the others as inactive; / = no result shown.

SMILES	HTRA1 inh	PRMT1 FP inh	mABHD4 FP	TCR-CD3 inh	SIAE inh	HTRA1 inh conf
O=C(/C=C/c1ccccc1Cl)c1ccccc(=O)c1O	43.9*	10.3	24.6	7.5	9.1	46.2*
Cc1cccc(N2CCN(c3ccc(NC(=O)/C=C(/C(=O)O)c4ccccc4)cc3)CC2)c1	49.4*	0.9	23.8	4.6	7.8	41.1*
NC(=O)c1ccc(NC(=O)CN2CCN(S(=O)(=O)c3ccc4c(c3)OCCO4)CC2)cc1	-7.4	5.9	-11.9	-7.9	-4.1	/
Cc1ccccc1C(C)NS(=O)(=O)c1ccc2c(c1)OCCO2 (stereo not given)	40.0*	-1.3	1.1	3.0	-3.0	34.2
CC1(C)C=Cc2c(c3c(c4c(=O)c(-c5ccc(O)cc5)coc24)OC(C)(C)CC3)O1	36.3*	1.8	-0.1	6.9	-3.4	19.7
CC(=O)Nc1ccc2nc(-c3ccccn3)[nH]c2c1	1.3	0.1	4.2	-4.2	-4.0	/
COc1ccc2sc(-c3ccc(N(C)C)cc3)c(C#Cc3cncn3C)c2c1	47.9*	4.7	17.9	-2.9	12.2	24.0
C/C(=N\NC(=O)c1cc(C2CC2)nc2ccccc12)c1ccc(C)s1	-13.4	0.3	3.4	5.6	-1.1	/
Cc1nc(N2CCN(S(=O)(=O)c3ccccc3C#N)CC2)c2c(-c3ccccc3)csc2n1	6.0	-2.7	-6.7	-1.4	-0.9	/
O=C(Oc1c(CN2CCOCC2)cc(Cl)c2cccnc12)c1ccccc1Br	38.8*	5.0	2.7	-8.6	-3.2	27.0
O=C1c2ccccc2C(=O)N1c1ccccc1	-3.5	7.5	3.9	-3.7	6.1	/
N=C(N)c1ccc(N=Nc2c(O)ccc3c2[nH]c2ccccc23)cc1	85.0*	3.9	47.5*	-2.1	9.3	61.3*
Cc1nnc(NC(=O)CSc2nnc(CC(=O)Nc3ccccc3C)n2C)s1	2.5	0.5	3.0	-1.4	4.9	/
O=C(O)c1cccc(N/N=C/c2ccc(-c3ccccc3)cc2)c1	-26.0	-0.6	7.7	1.9	3.5	/
CCN(C(=O)c1c([N+](=O)[O-])cnn1C)c1ccccc1	36.6*	-0.3	-2.5	2.7	0.3	31.8
O=C(NCCN1CCC(Cc2ccccc2)CC1)C1CCCN(S(=O)(=O)c2ccccc2)C1 (stereo not given)	/	2.3	7.3	/	-1.3	/
O=C(N/N=C/c1sc(N2CCOCC2)nc1-c1ccccc1)c1ccc(O)cc1	14.7	3.2	6.6	-6.0	11.9	/
Cc1ccccc1-c1ccc(Nc2ccc(N3CCOCC3)cc2)nn1	45.4*	/	/	/	/	53.6*
N#Cc1c(N)[nH]c2ccc(Sc3ccccc3)cc12	41.0*	-3.0	13.5	5.3	9.1	32.9
COCC(=O)c1[nH]c2ccccc2c1C	-0.5	1.9	5.5	4.0	-1.8	/
COc1ccc2sc(-c3ccc(N(C)C)cc3)c(C#CCCO)c2c1	36.6*	3.6	19.1	0.2	3.0	24.5
COc1ccc(OC)c(S(=O)(=O)N2CCN(CC(O)CN3CCOCC3)CC2)c1 (stereo not given)	1.1	-6.7	1.0	-1.0	-0.9	/
N#CC1=C(N)Oc2c(ccc3cccnc23)C1c1cccnc1 (stereo not given)	14.4	-1.1	-5.1	4.2	4.9	/
COCCNc1nc(Oc2ccc(C(N)=O)cc2)c2sccc2n1	/	-4.9	5.0	-3.4	6.7	/
COc1cccc(C(=O)OCC(=O)Nc2ccc(N3CCOCC3)cc2)c1	-4.8	0.9	3.6	1.1	3.0	/
SMILES	HTRA1 inh	PRMT1 FP inh	mABHD4 FP	TCR-CD3 inh	SIAE inh	HTRA1 inh conf
CCn1c(SCC(=O)c2ccc(O)c(O)c2)nnc1-c1ccc(C)cc1	48.8*	8.4	32.2*	1.6	11.4	76.5*
O=C(OCc1ccccc1)/C(=C(\O)c1ccccc1Br)c1ccc(-c2ccccc2)cn1	-15.0	-0.1	4.7	0.6	2.1	/
COC(=O)c1cc(-c2ccc(C)c(C)c2)c(=O)n2c1CCC2	/	3.0	3.5	/	0.2	/
O=C(C[n+]1ccc(CCSc2ccc(F)cc2)cc1)c1ccccc1	37.4*	/	/	/	/	59.9*
Cc1ccc(/C=C2/SC(=O)NC2=S)o1	40.2*	/	/	/	/	17.9
CCOC(=O)C1Cn2c(nc3c(c2=O)C2(CCCC2)Cc2ccccc2-3)S1 (stereo not given)	-4.0	1.4	-4.2	0.2	-2.1	/
CC(C)n1cnc2c(NCc3ccccc3)cc(N[C@H](C)CO)cc21	44.8*	/	/	/	/	33.3
O=C(CCN1C(=O)/C(=C\c2ccccc2F)SC1=S)N1CCOCC1	-7.2	-3.7	-1.9	2.0	3.9	/
CC(C)c1ccc(Nc2n[nH]c(=S)s2)cc1	/	16.6	2.8	-6.1	1.7	/
C[C@H](NS(=O)(=O)c1ccc([N+](=O)[O-])cc1)C(=O)NCCNC(=O)[C@@H](C)NS(=O)(=O)c1ccc([N+](=O)[O-])cc1	/	1.2	1.9	/	-0.8	/
Cc1cccc2sc(NNC(=O)c3ccc(S(=O)(=O)N4CCc5ccccc5C4)cc3)nc12	44.5*	-5.0	4.5	4.8	12.6	33.4
c1ccc(N=Nc2ccc3cccccc2-3)cc1	52.8*	-0.8	29.3	7.6	16.4	64.3*
CC1(C)CC(=O)C=C(Nc2ccccc2O)C1	3.7	2.4	3.4	5.3	12.7	/
CCOC(=O)C1=NN(C(=O)c2ccc(C)cc2)C(O)(c2ccc(Cl)cc2)C1 (stereo not given)	60.1*	0.1	10.1	-5.3	1.4	72.0*
O=C(NNc1ccc(C(F)(F)F)cc1[N+](=O)[O-])c1ccc(NS(=O)(=O)c2ccc(F)cc2)cc1	37.8*	12.3	11.9	4.6	13.0	36.1
COc1cccc(CNC(=O)c2ccc(S(=O)(=O)N3CCOCC3)cc2)c1	-3.1	0.1	-2.7	-0.1	6.0	/
Nc1c(Cl)ncnc1N/N=C/c1ccc2ccccc2n1	79.4*	3.4	27.3	4.0	5.2	72.0*
CCN(CC(=O)Nc1ccc2c(c1)OCCO2)C(=O)/C=C/c1cc(Br)ccc1OC	-12.4	1.1	1.4	6.0	-9.4	/
O=C(COC(=O)c1ccc([N+](=O)[O-])s1)Nc1ncc(C(F)(F)F)cc1Cl	37.7*	9.1	3.1	7.6	-1.2	63.1*
Clc1ccc(-c2nnc(Sc3nc4ccccc4o3)c3ccccc23)cc1	137.1*	-3.7	-4.3	3.5	-1.3	-4.5
CNc1n[nH]c(=S)s1	5.8	6.8	-3.4	-1.9	7.2	/
COc1ccccc1N1CCN(Cc2ccc(O)c3ncccc23)CC1	44.9*	-6.2	6.3	-1.1	4.8	52.5*
COc1c(Br)cc(/C=N/n2c(-c3ccccc3)n[nH]c2=S)c(O)c1Br	74.5*	10.4	25.3	9.7	6.7	30.5
CCOC(=O)[C@]12CCCC=C1N(Cc1ccco1)C(=O)[C@H](CC(=O)N1CCSCC1)C2	/	0.2	0.7	9.2	-1.9	/
COc1ccc(-c2c(-c3cc(OC)cc(OC)c3)n(C)c3ccc(-c4ccc(S(N)(=O)=O)cc4)cc23)cc1	-12.7	0.6	-2.6	-1.0	3.1	/
